Test [1] concerns the target Nucleic Acid. Briefly: Compound was tested for binding to the bacterial decoding-site RNA target using an RNA fluorescence assay. The test is classed as nucleic-acid assay. Summed up:
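Fluorescence assay on a model decoding-site oligonucleotide, reporting ligand-induced flipping out of adenines A1492 and A1493; binding curve averaged from two titrations and fitted to a single-site model to give IC50.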

Test [2] relates to Staphylococcus aureus. Briefly: Antibacterial activity against Staphylococcus aureus (ATCC-25923). The test is classed as functional.
Test [3] deals with Staphylococcus aureus. Briefly: Compound was tested for bacterial translation inhibition (in vitro) using transcription-translation assay. The test is classed as functional. Summed up:
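Coupled in vitro transcription–translation assay; IC50 from dose–response curves averaged over six independent experiments, error bars ±1σ.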

Test [4] relates to Escherichia coli. Briefly: Antibacterial activity against Escherichia coli (Strain ATCC 25922). It is filed as functional.
The nature of test [5]: Cytotoxic concentration against proliferation of eukaryotic cells. It is filed as functional.

Among the data in ChEMBL document CHEMBL1147432, “Rational design of azepane-glycoside antibiotics targeting the bacterial ribosome” (Bioorg Med Chem Lett, 2004) are IC50, MIC and CC50 values, retold here.

In brackets after ≈: the same amount, converted by molar mass. Bounds are passed on as bounds.

`NC[C@H]1O[C@H](O[C@@H]2CCN[C@H](CO)C[C@H]2N)[C@H](N)[C@@H](O)[C@@H]1O`: the half-inhibitory concentration (IC50) was above 250 µM in test [1] and 47 µM in test [3]. Besides, the MIC in test [2] and in test [4] was above 64 µg/mL in each case.
Regarding `CN1CC[C@H](N)[C@@H](O[C@H]2O[C@H](CN)[C@@H](O)[C@H](O)[C@H]2N)C[C@@H]1CO`, the half-maximal inhibitory concentration (IC50) in test [1] was above 250 µM; in test [3], 75 µM. The minimal inhibitory concentration (MIC) in test [2] and in test [4] was above 64 µg/mL each time.
For the molecule `NC[C@H]1C[C@H](O[C@H]2O[C@H](CN)[C@@H](O)[C@H](O)[C@H]2N)[C@@H](N)CCN1`, the 50% inhibitory concentration (IC50) in test [1] is above 250 µM; in test [3], 170 µM. In addition, the MIC in test [2] and in test [4] was above 64 µg/mL in each case.
As to `NC[C@H]1O[C@H](O[C@H]2C[C@@H]3COC(=O)N3CC[C@@H]2N)[C@H](N)[C@@H](O)[C@@H]1O`, the figures for the IC50 in test [1] and in test [3] were above 250 µM and above 1000 µM, respectively. The MIC in test [2] and in test [4] was above 64 µg/mL each time.
For `NC[C@H]1O[C@H](O[C@@H]2C[C@@H](CO)NCC[C@H]2N)[C@H](N)[C@@H](O)[C@@H]1O`, the half-maximal inhibitory concentration (IC50) came out at 80 µM in test [1] and 180 µM in test [3]. Also, the MIC in test [2] and in test [4] was above 64 µg/mL in each case.
Consider `NC[C@H]1O[C@H](O[C@H]2C[C@H](CCl)NCC[C@@H]2N)[C@H](N)[C@@H](O)[C@@H]1O`, for which the concentration for half-maximal inhibition (IC50) in test [1] was above 250 µM; in test [3] it was 82 µM. The minimal inhibitory concentration (MIC) in test [2] and in test [4] was above 64 µg/mL each time.
Take `N[C@H]1[C@@H](O[C@H]2C[C@H](CO)NCC[C@@H]2N)O[C@H](CO)[C@@H](O)[C@@H]1O`: the IC50 was above 250 µM in test [1] and 110 µM in test [3]. In addition, the minimum inhibitory concentration (MIC) in test [2] and in test [4] was above 64 µg/mL each time.
In the case of `NC[C@H]1O[C@H](O[C@H]2CCN[C@@H](CO)C[C@@H]2N)[C@H](N)[C@@H](O)[C@@H]1O`, the IC50 was above 250 µM in test [1] and 370 µM in test [3]. The MIC in test [2] and in test [4] was above 64 µg/mL each time.
For the molecule `NC[C@H]1O[C@H](O[C@@H]2CCN[C@@H](CO)C[C@H]2N)[C@H](N)[C@@H](O)[C@@H]1O`, the IC50 in test [1] is above 250 µM; in test [3], 230 µM. Further, the minimal inhibitory concentration (MIC) in test [2] and in test [4] was above 64 µg/mL throughout.
`NC[C@H]1O[C@H](O[C@H]2C[C@H](CO)NCC[C@@H]2N)[C@H](N)[C@@H](OCc2ccccc2)[C@@H]1OCc1ccccc1`: the 50% inhibitory concentration (IC50) in test [1] was above 250 µM; in test [3] it was above 1000 µM. For the same molecule, the MIC in test [2] and in test [4] was above 64 µg/mL in each case.
For the molecule `NC[C@H]1O[C@H](O[C@@H]2C[C@H](CO)NCC[C@H]2N)[C@H](N)[C@@H](O)[C@@H]1O`, the results for the IC50 in test [1] and in test [3] were 12 µM and 6.4 µM, respectively. Moreover, the MIC was 32 µg/mL (≈ 99.9 µM) in test [2] and above 64 µg/mL in test [4]. Also, in test [5], the CC50 was above 320 µM.
In the case of `NC[C@H]1O[C@H](O[C@H]2C[C@H](CO)NCC[C@@H]2N)[C@H](N)[C@@H](O)[C@@H]1O`, the IC50 in test [1] was determined as 11 µM; in test [3] it was 5.7 µM. Further, the minimum inhibitory concentration (MIC) is 64 µg/mL (≈ 200 µM) in test [2] and above 64 µg/mL in test [4]. The CC50 in test [5] is above 320 µM.
Regarding `NC[C@H]1O[C@H](O[C@H]2CCN[C@H](CO)C[C@@H]2N)[C@H](N)[C@@H](O)[C@@H]1O`, the IC50 in test [1] was above 250 µM; in test [3] it was 39 µM. In addition, the MIC in test [2] and in test [4] was above 64 µg/mL each time.

As usually defined, the IC50 is the point on the concentration scale where inhibition reaches its midpoint. The term MIC denotes the smallest concentration in the dilution series that meets the test's criterion for growth inhibition. The term CC50 denotes the concentration giving 50% cytotoxicity.
